Active and inactive are the calls of the source. No cut-off for these calls is given here.
Assays:
[1] = molecular target: T1, Melanocyte-stimulating hormone receptor (Homo sapiens, UniProt Q01726); assay: Displacement of [125I]NDP-alphaMSH from human MC1 receptor expressed in HEK293 cells; type: cell-based
In short: (§1)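 Whole-cell competition used transfected HEK293 cells seeded 48 h ahead at 100 000 cells/well. Binding buffer was MEM with 25 mM HEPES pH 7.4, 0.2% BSA, 1 mM 1,10-phenanthroline, leupeptin and bacitracin. Radioactivity was gamma-counted, and IC50 was obtained by nonlinear least-squares fit.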

[2] = molecular target: T2, Melanocortin receptor 3 (Homo sapiens, UniProt P41968); assay: Displacement of [125I]NDP-alphaMSH from human MC3 receptor expressed in HEK293 cells; type: cell-based; in short: as §1
T2 sequence (P41968 whole entry): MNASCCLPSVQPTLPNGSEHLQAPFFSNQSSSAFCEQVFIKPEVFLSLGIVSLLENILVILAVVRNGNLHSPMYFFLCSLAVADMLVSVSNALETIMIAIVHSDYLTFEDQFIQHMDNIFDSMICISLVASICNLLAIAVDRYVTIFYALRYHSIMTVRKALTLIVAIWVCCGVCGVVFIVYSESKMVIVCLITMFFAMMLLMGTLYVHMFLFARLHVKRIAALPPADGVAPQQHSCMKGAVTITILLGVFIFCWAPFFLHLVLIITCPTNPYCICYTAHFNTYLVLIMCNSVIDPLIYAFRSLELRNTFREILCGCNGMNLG

[3] = molecular target: T3, Melanocortin receptor 4 (Homo sapiens, UniProt P32245); assay: Displacement of [125I]NDP-alphaMSH from human MC4 receptor expressed in HEK293 cells; type: cell-based; in short: as §1
T3 sequence (P32245 whole entry): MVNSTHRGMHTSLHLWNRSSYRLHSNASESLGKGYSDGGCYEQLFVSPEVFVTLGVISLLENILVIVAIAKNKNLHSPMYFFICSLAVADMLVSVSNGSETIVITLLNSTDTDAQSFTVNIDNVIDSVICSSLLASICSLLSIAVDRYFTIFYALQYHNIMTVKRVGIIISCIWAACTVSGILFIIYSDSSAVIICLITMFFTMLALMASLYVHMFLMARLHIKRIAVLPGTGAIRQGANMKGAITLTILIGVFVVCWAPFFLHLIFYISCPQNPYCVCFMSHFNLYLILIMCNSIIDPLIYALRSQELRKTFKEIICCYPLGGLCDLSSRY

[4] = molecular target: T4, Melanocortin receptor 5 (Homo sapiens, UniProt P33032); assay: Displacement of [125I]NDP-alphaMSH from human MC5 receptor expressed in HEK293 cells; type: cell-based; in short: as §1
T4 sequence (P33032 whole entry): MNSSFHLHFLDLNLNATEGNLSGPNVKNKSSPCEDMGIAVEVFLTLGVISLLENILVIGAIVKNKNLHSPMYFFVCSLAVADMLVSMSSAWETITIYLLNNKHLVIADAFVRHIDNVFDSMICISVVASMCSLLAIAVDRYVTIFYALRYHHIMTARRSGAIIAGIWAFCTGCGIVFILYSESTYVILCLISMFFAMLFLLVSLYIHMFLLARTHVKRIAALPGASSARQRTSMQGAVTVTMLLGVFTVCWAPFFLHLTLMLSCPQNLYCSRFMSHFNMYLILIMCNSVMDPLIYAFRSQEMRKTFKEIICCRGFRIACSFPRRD

[5] = molecular target: T2, Melanocortin receptor 3; assay: Activity at hMC3R transfected in HEK293 cells assessed as intracellular cAMP accumulation; type: functional, cell-based
In short: (§2)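 HEK293 cells stably carrying the human MC receptor were seeded 48 h ahead at 50 000 cells/well. They were preincubated 1 min at 37 °C in EBSS with IBMX, then exposed to peptide at 10⁻¹⁰ to 10⁻⁵ M for 3 min at 37 °C. Ice-cold Tris/EDTA stopped the reaction, and lysates were boiled 15 min. Total cAMP was measured by competitive binding kit, and EC50 was obtained by nonlinear least-squares fit.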

[6] = molecular target: T3, Melanocortin receptor 4; assay: Activity at hMC4R transfected in HEK293 cells assessed as intracellular cAMP accumulation; type: functional, cell-based; in short: as §2
[7] = molecular target: T4, Melanocortin receptor 5; assay: Activity at hMC5R transfected in HEK293 cells assessed as intracellular cAMP accumulation; type: functional, cell-based; in short: as §2
[8] = molecular target: T1, Melanocyte-stimulating hormone receptor; assay: Displacement of [125I]NDP-alphaMSH from human MC1 receptor expressed in HEK293 cells relative to MT2; type: cell-based
In short: (§3)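 Binding efficiency was measured in the whole-cell [¹²⁵I]NDP-α-MSH competition assay on receptor-transfected HEK293 cells (30 min, 37 °C). It is expressed as the peptide's maximal percentage specific binding relative to MTII agonist binding, with peptides tested at 10⁻¹⁰ to 10⁻⁵ M.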
Target sequence in this assay (Q01726 whole entry, looked up): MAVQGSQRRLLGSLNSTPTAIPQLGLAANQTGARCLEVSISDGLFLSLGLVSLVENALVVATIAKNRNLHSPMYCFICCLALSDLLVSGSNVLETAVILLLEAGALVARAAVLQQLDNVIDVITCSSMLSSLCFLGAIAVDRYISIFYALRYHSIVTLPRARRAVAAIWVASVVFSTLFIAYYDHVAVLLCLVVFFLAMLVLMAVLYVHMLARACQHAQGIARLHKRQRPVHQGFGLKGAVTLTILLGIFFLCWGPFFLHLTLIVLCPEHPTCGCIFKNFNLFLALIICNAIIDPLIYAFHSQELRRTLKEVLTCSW

[9] = molecular target: T2, Melanocortin receptor 3; assay: Displacement of [125I]NDP-alphaMSH from human MC3 receptor expressed in HEK293 cells relative to MT2; type: cell-based; in short: as §3
[10] = molecular target: T3, Melanocortin receptor 4; assay: Displacement of [125I]NDP-alphaMSH from human MC4 receptor expressed in HEK293 cells relative to MT2; type: cell-based; in short: as §3
[11] = molecular target: T4, Melanocortin receptor 5; assay: Displacement of [125I]NDP-alphaMSH from human MC5 receptor expressed in HEK293 cells relative to MT2; type: cell-based; in short: as §3
[12] = molecular target: T1, Melanocyte-stimulating hormone receptor; assay: Activity at hMC1R transfected in HEK293 cells assessed as intracellular cAMP accumulation relative to MT2; type: functional, cell-based; parameters: concentration or dose not given beside the values
Target sequence in this assay (Q01726 whole entry, looked up): as above

[13] = molecular target: T2, Melanocortin receptor 3; assay: Activity at hMC3R transfected in HEK293 cells assessed as intracellular cAMP accumulation relative to MT2; type: functional, cell-based; parameters: concentration or dose not given beside the values
[14] = molecular target: T3, Melanocortin receptor 4; assay: Activity at hMC4R transfected in HEK293 cells assessed as intracellular cAMP accumulation relative to MT2; type: functional, cell-based; parameters: concentration or dose not given beside the values
[15] = molecular target: T4, Melanocortin receptor 5; assay: Activity at hMC5R transfected in HEK293 cells assessed as intracellular cAMP accumulation relative to MT2; type: functional, cell-based

SMILES	IC50 [1] [nM]	Activity [2]	Activity [4]	Activity [5]	Activity [6]	Activity [7]	Activity [8] [%]	Activity [9] [%]	Activity [10] [%]	Activity [11] [%]	Activity [12] [%]	Activity [13] [%]	Activity [14] [%]	Activity [15] [%]	IC50 [2] [nM]	IC50 [3] [nM]	EC50 [6] [nM]	Activity [1]	Activity [3]	IC50 [4] [nM]
CC(=O)N[C@H]1CSSC[C@@H](C(=O)N(CCCCN=C(N)N)[C@H](Cc2c[nH]c3ccccc23)C(N)=O)NC(=O)[C@@H](Cc2ccccc2)NC(=O)[C@H](Cc2cnc[nH]2)NC1=O															> 1000	0.7	> 1000			
CC(=O)N[C@H]1CCC(=O)NCCC(C(=O)N[C@@H](Cc2c[nH]c3ccccc23)C(N)=O)N(CCCCN=C(N)N)C(=O)[C@@H](Cc2ccccc2)NC(=O)[C@H](Cc2c[nH]cn2)NC1=O (stereo not given in full)			inactive	inactive	inactive	inactive	< 10	50	0	0	0	0	0	0					inactive	
CC(=O)N[C@H]1CCC(=O)NCC[C@@H](C(=O)N[C@@H](Cc2c[nH]c3ccccc23)C(N)=O)N(CCCCN=C(N)N)C(=O)[C@@H](Cc2ccccc2)NC(=O)[C@H](Cc2cnc[nH]2)NC1=O	> 1000														> 1000					
CC(=O)N[C@H]1CSSC[C@@H](C(=O)N(CCCCN=C(N)N)[C@@H](Cc2c[nH]c3ccccc23)C(N)=O)NC(=O)[C@@H](Cc2ccccc2)NC(=O)[C@H](Cc2cnc[nH]2)NC1=O	> 1000														> 1000	4.1	> 1000			
CC(=O)N[C@H]1CSSC[C@@H](C(=O)N(CCCCN=C(N)N)C(Cc2c[nH]c3ccccc23)C(N)=O)NC(=O)[C@@H](Cc2ccc3ccccc3c2)NC(=O)[C@H](Cc2c[nH]cn2)NC1=O (stereo in doubt)	> 1000	inactive		inactive	inactive	inactive	< 10	0	0	< 10	0	0	0	0					inactive	209
CC(=O)N[C@H]1CSSC[C@@H](C(=O)N(CCCCN=C(N)N)[C@@H](Cc2c[nH]c3ccccc23)C(N)=O)NC(=O)[C@@H](Cc2ccccc2)NC(=O)[C@H](Cc2c[nH]cn2)NC1=O			inactive	inactive		inactive	< 10	50	50	0	0	0	18	0						
CC(=O)N[C@H]1CCC(=O)NCCC[C@@H](C(=O)N[C@@H](Cc2c[nH]c3ccccc23)C(N)=O)N(CCCCN=C(N)N)C(=O)[C@@H](Cc2ccc3ccccc3c2)NC(=O)[C@H](Cc2c[nH]cn2)NC1=O	> 10000		inactive	inactive	inactive	inactive	< 10	50	0	0	0	0	0	0	> 1000				inactive	

Second part, led by results:

IC50 [1] [nM]	Activity [2]	Activity [4]	Activity [5]	Activity [6]	Activity [7]	Activity [8] [%]	Activity [9] [%]	Activity [10] [%]	Activity [11] [%]	Activity [12] [%]	Activity [13] [%]	Activity [14] [%]	Activity [15] [%]	IC50 [2] [nM]	IC50 [3] [nM]	EC50 [6] [nM]	Activity [1]	SMILES	Activity [3]	IC50 [4] [nM]
1000	inactive	inactive	inactive	inactive	inactive	< 10	0	0	0	0	0	0	0					CC(=O)N[C@H]1CSSC[C@H](C(=O)N[C@@H](Cc2c[nH]c3ccccc23)C(N)=O)N(CCCCN=C(N)N)C(=O)[C@@H](Cc2ccccc2)NC(=O)[C@H](Cc2c[nH]cn2)NC1=O	inactive	
750		inactive	inactive		inactive	< 10	50	50	0	0	0	< 10	0	> 1000	101	> 1000		CC(=O)N[C@H]1CCC(=O)NCCC[C@@H](C(=O)N[C@@H](Cc2c[nH]c3ccccc23)C(N)=O)N(CCCCN=C(N)N)C(=O)[C@@H](Cc2ccccc2)NC(=O)[C@H](Cc2c[nH]cn2)NC1=O		
	inactive	inactive	inactive	inactive	inactive	0	0	50	0	0	0	0	0				inactive	CC(=O)N[C@H]1CSSC[C@@H](C(=O)N[C@@H](Cc2c[nH]c3ccccc23)C(N)=O)N(CCCCN=C(N)N)C(=O)[C@@H](Cc2ccccc2)NC(=O)[C@H](Cc2c[nH]cn2)NC1=O		
															1.8			CC(=O)N[C@H]1CSSC[C@@H](C(=O)N[C@@H](Cc2c[nH]c3ccccc23)C(N)=O)N(CCCCN=C(N)N)C(=O)[C@@H](Cc2ccccc2)NC(=O)[C@H](Cc2cnc[nH]2)NC1=O		
		inactive	inactive		inactive	0	< 10	50	0	0	0	19	0				inactive	CC(=O)N[C@H]1CSSC[C@@H](C(=O)N(CCCCN=C(N)N)[C@H](Cc2c[nH]c3ccccc23)C(N)=O)NC(=O)[C@@H](Cc2ccccc2)NC(=O)[C@H](Cc2c[nH]cn2)NC1=O		

From ChEMBL document CHEMBL1137337, “Design, synthesis, and biological evaluation of new cyclic melanotropin peptide analogues selective for the human melanocortin-4 receptor” (J Med Chem, 2006)
